Activity calls are given as the source filed them.
Legend:
[1] = Inhibition of HedgeHog pathway in mouse C3H10T1/2 cells assessed as inhibition of 20-(S)-hydroxysterol/22-(S)-hydroxysterol-induced osteoblastic differentiation after 72 hrs by alkaline phosphatase assay; conditions: C3H 10T1/2, 72 h
[2] = Volume of distribution in Sprague-Dawley rat at 1 mg/kg, iv; assay type: ADME, organism-based; set-up: dose 1 mg/kg, route intravenous; conditions: in vivo
Method in brief: (§1)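 Plasma sampled at 0.083-24 h (T_last 24 h), protein-precipitated with acetonitrile containing jervine internal standard, and quantified by LC/MS/MS. Parameters taken from the concentration-time profile.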

[3] = system: Mus musculus; assay: Antitumor activity against Ptc+/- Hic+/- mouse B837Tx cells allografted in NOD/SCID mouse assessed as effect on recurrence rate on post treatment at 40 mg/kg, po administered daily for 21 days; assay type: functional, organism-based; set-up: dose 40 mg/kg
Method in brief: (§2)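 NOD/SCID mice given 1 × 10^6 B837Tx cells in the right hind flank. Once tumors reached about 100-200 mm³, N=10/group were gavaged daily for 21 days. Vehicle: 30% (w/w) HPBCD in 0.1 M citrate phosphate buffer, pH 3, dosing solutions 5-10 mg/mL. Tumors measured in two perpendicular dimensions by caliper 3 times weekly. Regrowth monitored over a 21-day post-treatment phase.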

[4] = Plasma clearance in CD1 mouse at 1 mg/kg, iv; assay type: ADME, organism-based; set-up: dose 1 mg/kg, route intravenous
Method in brief: as §1

[5] = Oral bioavailability in cynomolgus monkey at 4 mg/kg; assay type: ADME, organism-based, Macaca fascicularis; conditions: in vivo
[6] = Plasma clearance in Sprague-Dawley rat at 1 mg/kg, iv; assay type: ADME, organism-based; set-up: dose 1 mg/kg, route intravenous
Method in brief: as §1

[7] = Elimination half life in Sprague-Dawley rat at 1 mg/kg, iv; assay type: ADME, organism-based; set-up: dose 1 mg/kg, route intravenous; conditions: in vivo, read-out: beta t1/2 (converted)
Method in brief: as §1

[8] = Antitumor activity against Ptc+/- Hic+/- mouse B837Tx cells allografted in NOD/SCID mouse assessed as median time to unmeasurable tumor volume at 40 mg/kg, po administered daily for 21 days; assay type: functional
Method in brief: as §2

[9] = Oral bioavailability in Beagle dog at 4 mg/kg; assay type: ADME, organism-based, Canis lupus familiaris; conditions: in vivo
[10] = Elimination half life in CD1 mouse at 1 mg/kg, iv; assay type: ADME, organism-based; set-up: dose 1 mg/kg, route intravenous; conditions: in vivo, read-out: beta t1/2 (converted)
Method in brief: as §1

[11] = Plasma clearance in cynomolgus monkey at 1 mg/kg, iv; assay type: ADME, organism-based, Macaca fascicularis; set-up: dose 1 mg/kg, route intravenous
Method in brief: as §1

[12] = molecular target: Protein smoothened (Homo sapiens, UniProt Q99835); assay: Inhibition of human recombinant SMO expressed in mouse C3H10T1/2 cells assessed as inhibition of association of BODIPY-cyclopamine; assay type: cell-based, C3H 10T1/2
Sequence of Protein smoothened (Q99835 whole entry): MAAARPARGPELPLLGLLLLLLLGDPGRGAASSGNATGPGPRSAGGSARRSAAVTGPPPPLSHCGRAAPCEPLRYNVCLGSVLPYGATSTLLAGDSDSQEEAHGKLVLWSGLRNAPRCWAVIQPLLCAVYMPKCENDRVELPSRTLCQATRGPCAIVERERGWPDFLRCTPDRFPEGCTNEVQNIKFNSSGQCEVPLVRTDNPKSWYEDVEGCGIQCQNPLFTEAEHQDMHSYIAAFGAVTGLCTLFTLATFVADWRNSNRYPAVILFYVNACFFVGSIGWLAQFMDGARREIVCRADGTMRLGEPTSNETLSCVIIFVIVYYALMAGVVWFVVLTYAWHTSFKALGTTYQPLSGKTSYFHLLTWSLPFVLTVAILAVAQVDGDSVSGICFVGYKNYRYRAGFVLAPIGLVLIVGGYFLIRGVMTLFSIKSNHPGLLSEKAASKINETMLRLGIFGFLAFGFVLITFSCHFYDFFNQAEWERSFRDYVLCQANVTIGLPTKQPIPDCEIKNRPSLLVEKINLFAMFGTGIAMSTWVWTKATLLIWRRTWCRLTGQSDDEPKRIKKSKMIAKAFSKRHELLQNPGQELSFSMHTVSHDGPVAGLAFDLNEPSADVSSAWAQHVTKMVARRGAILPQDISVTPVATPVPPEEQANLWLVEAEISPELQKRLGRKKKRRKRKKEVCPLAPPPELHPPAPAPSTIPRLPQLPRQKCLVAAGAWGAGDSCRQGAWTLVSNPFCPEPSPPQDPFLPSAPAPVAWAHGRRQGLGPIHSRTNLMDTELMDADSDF

[13] = Oral bioavailability in Sprague-Dawley rat at 5 mg/kg; assay type: ADME, organism-based; conditions: in vivo
[14] = Volume of distribution in CD1 mouse at 1 mg/kg, iv; assay type: ADME, organism-based; set-up: dose 1 mg/kg, route intravenous; conditions: in vivo
Method in brief: as §1

[15] = Antitumor activity against Ptc+/- Hic+/- mouse B837Tx cells allografted in NOD/SCID mouse assessed as tumor-free interval on 21 days post treatment at 40 mg/kg, po administered daily for 21 days; assay type: functional
Method in brief: as §2

[16] = Elimination half life in Beagle dog at 1 mg/kg, iv; assay type: ADME, organism-based, Canis lupus familiaris; set-up: dose 1 mg/kg, route intravenous; conditions: in vivo, read-out: beta t1/2 (converted)
Method in brief: as §1

[17] = Volume of distribution in Beagle dog at 1 mg/kg, iv; assay type: ADME, organism-based, Canis lupus familiaris; set-up: dose 1 mg/kg, route intravenous; conditions: in vivo
Method in brief: as §1

[18] = in vitro; conditions: human
[19] = Toxicity in po dosed Ptc+/- Hic+/- mouse B837Tx cells allografted NOD/SCID mouse assessed as maximum tolerated dose after 5 days; assay type: organism-based; conditions: in vivo
Method in brief: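 Tumor-bearing immunocompromised mice received repeat oral dosing for 5 days. MTD was defined as the dose tolerated by all animals (N = 3).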

[20] = Oral bioavailability in CD1 mouse at 5 mg/kg; assay type: ADME, organism-based; conditions: in vivo
[21] = Elimination half life in cynomolgus monkey at 1 mg/kg, iv; assay type: ADME, organism-based, Macaca fascicularis; set-up: dose 1 mg/kg, route intravenous; conditions: in vivo, read-out: beta t1/2 (converted)
Method in brief: as §1

[22] = Plasma clearance in Beagle dog at 1 mg/kg, iv; assay type: ADME, organism-based, Canis lupus familiaris; set-up: dose 1 mg/kg, route intravenous
Method in brief: as §1

[23] = Antitumor activity against Ptc+/- Hic+/- mouse B837Tx cells allografted in NOD/SCID mouse assessed as median time to unmeasurable tumor volume at 80 mg/kg, po administered daily for 21 days; assay type: functional
Method in brief: as §2

[24] = Antitumor activity against Ptc+/- Hic+/- mouse B837Tx cells allografted in NOD/SCID mouse assessed as tumor-free interval on 21 days post treatment at 80 mg/kg, po administered daily for 21 days; assay type: functional
Method in brief: as §2

[25] = Volume of distribution in cynomolgus monkey at 1 mg/kg, iv; assay type: ADME, organism-based, Macaca fascicularis; set-up: dose 1 mg/kg, route intravenous; conditions: in vivo
Method in brief: as §1

[26] = Antitumor activity against Ptc+/- Hic+/- mouse B837Tx cells allografted in NOD/SCID mouse assessed as median time to unmeasurable tumor volume at 30 mg/kg, po administered daily for 21 days; assay type: functional
Method in brief: as §2

[27] = Antitumor activity against Ptc+/- Hic+/- mouse B837Tx cells allografted in NOD/SCID mouse assessed as tumor-free interval on 21 days post treatment at 30 mg/kg, po administered daily for 21 days; assay type: functional
Method in brief: as §2

With `CC1=C2C[C@H]3[C@@H](CC[C@@H]4C[C@H](NS(C)(=O)=O)CC[C@@]43C)[C@@H]2CC[C@@]2(C1)O[C@@H]1C[C@H](C)CN[C@H]1[C@H]2C` [PATIDEGIB] the EC50 [1] was 7 nM, the Vd [2] was 30 L/kg and the Activity [3] was “Active”. It also gave a clearance [4] of 12.3 mL/min/kg, a bioavailability [5] of 74% and a clearance [6] of 3.5 mL/min/kg. The half-life [7] was > 24 h, the Activity [8] was 9 days and the bioavailability [9] was 50%. It also gave a half-life [10] of 10.5 h, a clearance [11] of 15 mL/min/kg and an IC50 [12] of 1.4 nM. The bioavailability [13] was 100%, the Vd [14] was 11 L/kg and the Activity [15] was 21 days. The half-life [16] was 15.5 h, the Vd [17] was 15.3 L/kg and the half-life at 0.5 µM ([18]; microsomes) was 1.42 h. It also gave an MTD at 120 h [19] of 40 mg/kg, a bioavailability [20] of 100% and a half-life [21] of 8.2 h. For the same molecule, the clearance [22] was 11 mL/min/kg.

Molecule `CC1=C2C[C@H]3[C@@H](CC[C@@H]4Cc5[nH]ncc5C[C@@]43C)[C@@H]2CC[C@@]2(C1)O[C@@H]1C[C@H](C)CN[C@H]1[C@H]2C` has an Activity [23] of 9 days, an EC50 [1] of 13 nM and a Vd [2] of 13 L/kg. It also gave a clearance [4] of 33.3 mL/min/kg, a bioavailability [5] of 84% and a clearance [6] of 125 mL/min/kg. It also gave a half-life [7] of 1.2 h, an Activity [24] of 19 days and a bioavailability [9] of 73%. It also gave a half-life [10] of 3 h, a clearance [11] of 30 mL/min/kg and a bioavailability [13] of 34%. For the same molecule, the Vd [14] was 9 L/kg, the half-life [16] was 6.8 h and the Vd [25] was 13 L/kg. For the same molecule, the Vd [17] was 6 L/kg, the half-life at 0.5 µM ([18]; liver microsomes) was 2 h and the MTD at 120 h [19] was 80 mg/kg. It also gave a bioavailability [20] of 52%, a half-life [21] of 5.6 h and a clearance [22] of 10 mL/min/kg.

With `CC1=C2C[C@H]3[C@@H](CC[C@@H]4CNC(=O)CC[C@@]43C)[C@@H]2CC[C@@]2(C1)O[C@@H]1C[C@H](C)CN[C@H]1[C@H]2C` the EC50 [1] was 25 nM, the Vd [2] was 4.9 L/kg and the clearance [4] was 8.33 mL/min/kg. The Activity [26] was 9 days, the bioavailability [5] was 100% and the clearance [6] was 10.5 mL/min/kg. For the same molecule, the half-life [7] was 5.4 h, the Activity [27] was 10 days and the bioavailability [9] was 97%. For the same molecule, the half-life [10] was 3 h, the clearance [11] was 13.3 mL/min/kg and the bioavailability [13] was 100%. The Vd [14] was 2 L/kg, the half-life [16] was 6.5 h and the Vd [25] was 4.3 L/kg. It also gave a Vd [17] of 3 L/kg, a half-life at 0.5 µM ([18]; microsomes) of 1.08 h and an MTD at 120 h [19] of 30 mg/kg. The bioavailability [20] was 100%, the half-life [21] was 3.8 h and the clearance [22] was 5.5 mL/min/kg.
